Measurements: article PMC2947312 (Neuron, 2010)

Columns and labels:
[1] = test system: Aβ42, Aβ40 and Aβtotal produced by SH-SY5Y-APP cells; assay: SH-SY5Y-APP cell-based Aβ assay; design: species or system human
How it was run: (§1)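 Stable lines: CHO-APPswe is CHO transfected with human APP695 carrying the Swedish double mutation (670/671 K/M to N/L). SH-SY5Y-APP is human neuroblastoma SH-SY5Y transfected with wild-type human APP751. Secreted Aβ40, Aβ42 and Aβtotal were measured in conditioned medium by mAb-specific sandwich ELISAs. Cytotoxicity was checked by Alamar Blue at the same compound concentrations, up to a maximum of 30 μM.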

[2] = test system: Aβ42, Aβ40 and Aβtotal produced by CHO-APPswe cells; assay: CHO-APPswe cell-based Aβ assay; design: species or system Chinese hamster
How it was run: as §1

[3] = test system: Aβ peptide variants from CHO-APPswe cells; assay: SELDI-TOF MS of Aβ peptide variants in CHO-APPswe conditioned medium; assay type: cell-based, Chinese hamster; conditions: 1 μM
How it was run: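 CHO-APPswe cells were treated with vehicle, reference γ-secretase inhibitor (1 µM) or test compound (1 µM). Conditioned medium was immunoprecipitated with anti-Aβ17-24 mAb 4G8. Ciphergen chips were prepared from the medium and analysed by SELDI-TOF mass spectrometry to profile Aβ peptide variants.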

[4] = test system: Aβ peptides secreted from Tg 2576 primary mixed brain cultures; assay: Aβ peptides in Tg 2576 mixed brain cultures; assay type: cell-based, mouse; conditions: Tg 2576 MBCs
How it was run: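 Neuronal cultures came from E17 Tg 2576 embryo brains, grown 6 days, then treated 18 h in triplicate wells at 10 concentrations in 3-fold dilution steps. Vehicle (PEG-400:H2O 80:20 v/v) was the negative control and BMS-299897 the positive control. Aβ38 was read by Meso Scale assay; Aβ40, Aβ42 and Aβtotal by mAb sandwich ELISA. Variants were resolved by anti-Aβ immunoprecipitation, tris-glycine gel electrophoresis and immunoblotting.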

[5] = test system: γ-secretase-mediated ε-site processing of Notch (NΔE); assay: NICD formation in HEK-APP-NΔE_7-4 cells; assay type: cell-based, human; conditions: NΔE Notch/APP co-transfected cell line; DAPT 1 μM
How it was run: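 HEK293 cells doubly transfected with APP and Notch NΔE were treated overnight with test compound, 1 μM DAPT, or 0.2% v/v DMSO vehicle. Conditioned medium was collected, cell lysates were prepared, and anti-NICD immunoblots were run with GAPDH as a control. NICD was quantified by laser scanning densitometry against a half-volume vehicle sample.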

[6] = test system: γ-secretase (AICD, Aβ42 and Aβ40 formation from APP-CTFs); assay: Cell-free assay of AICD and Aβ formation, CHO-APPswe membranes; assay type: biochemical, Chinese hamster; conditions: DAPT 1 μM, Compound 3 over a broad range of concentrations
How it was run: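 CHO-APPswe membrane preparations were incubated cell-free with vehicle (0.2% DMSO), 1 μM DAPT, or a range of test compound concentrations. AICD (ε-site) and Aβ42/Aβ40 (γ-site) formation were measured in parallel from the same preparations, semi-quantitatively. Data are mean ± SEM, n ≥ 3.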

C[C@H](c1ccc(F)cc1CCCC(=O)O)N(c1cc(F)ccc1F)S(=O)(=O)c1ccc(Cl)cc1 [BMS-299897]
effect on Aβ42, Aβ40 and Aβtotal peptide levels [1]: equivalently inhibited Aβ42, Aβ40 and Aβtotal peptide production
effect on Aβ42, Aβ40 and Aβtotal peptide levels [2]: equivalently inhibited Aβ42, Aβ40 and Aβtotal peptide production
effect on Aβ peptide variants (SELDI-TOF MS) [3]: reduced the levels of all Aβ peptide variants to baseline levels
effect on Aβ42, Aβ40, Aβ38 and Aβtotal (Meso Scale ELISAs) ([4]; 18 h): dose-dependent decrease in Aβ42, Aβ40, Aβ38 and Aβtotal levels
effect on Aβ peptide variants (IP/immunoblot) ([4]; BMS-299897 1 μM): reduced the levels of all Aβ variants (Aβ37, Aβ38, Aβ40 and Aβ42) to undetectable levels

C[C@H](NC(=O)Cc1cc(F)cc(F)c1)C(=O)N[C@H](C(=O)OC(C)(C)C)c1ccccc1 [DAPT, N-[N-(3,5-difluorophenacetyl)-L-alanyl]-S-phenylglycine t-butyl ester]
effect on NICD formation [5]: prevented NICD production entirely
effect on AICD formation [6]: totally inhibited
